ChEMBL document CHEMBL2380254, “Optimization of tocotrienols as antiproliferative and antimigratory leads” (Eur J Med Chem, 2013)

Experiments:
Type in all cases: functional
MDA-MB-468 [1] = assay: Growth inhibition of human MDA-MB-468 cells assessed as cell growth at 10 uM after 48 hrs by sulforhodamine B assay; settings: MDA-MB-468, 48 h, read-out: Activity
How it was run: (§1)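 Single-dose NCI-60 screen: adherent cells in RPMI 1640 with 5% FBS were exposed to 10 µM for 48 h at 37 °C after a 24 h preincubation. They were fixed in situ with cold TCA (10% final), stained with 0.4% SRB in 1% acetic acid, solubilized in 10 mM Tris base, and read at 515 nm. Percent growth was taken relative to time-zero and control plates.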

BT-549 = assay: Growth inhibition of human BT549 cells assessed as cell growth at 10 uM after 48 hrs by sulforhodamine B assay; settings: BT-549, 48 h, read-out: Activity
How it was run: (§2)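 NCI-60 single-dose screen at 10 µM: cells in RPMI 1640 with 5% FBS, preincubated 24 h, then exposed 48 h at 37 °C. TCA fixation (16% final for suspension cells), SRB staining, absorbance 515 nm. Percent growth relative to time-zero and untreated control plates; negative values indicate cell kill.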

DU-145 = assay: Growth inhibition of human DU145 cells assessed as cell growth at 10 uM after 48 hrs by sulforhodamine B assay; settings: DU-145, 48 h, read-out: Activity; how it was run: as §2
PC-3 = assay: Growth inhibition of human PC3 cells assessed as cell growth at 10 uM after 48 hrs by sulforhodamine B assay; settings: PC-3, 48 h, read-out: Activity; how it was run: as §1
OVCAR-5 [2] = assay: Growth inhibition of human OVCAR5 cells assessed as cell growth at 10 uM after 48 hrs by sulforhodamine B assay; settings: OVCAR-5, 48 h, read-out: Activity; how it was run: as §1
MDA-MB-435 [3] = assay: Growth inhibition of human MDA-MB-435 cells assessed as cell growth at 10 uM after 48 hrs by sulforhodamine B assay; settings: MDA-MB-435, 48 h, read-out: Activity; how it was run: as §1
Malme-3M = assay: Growth inhibition of human MALME-3M cells assessed as cell growth at 10 uM after 48 hrs by sulforhodamine B assay; settings: read-out: Activity; how it was run: as §1
SF-268 [4] = assay: Growth inhibition of human SF268 cells assessed as cell growth at 10 uM after 48 hrs by sulforhodamine B assay; settings: SF-268, 48 h, read-out: Activity; how it was run: as §1
SW-620 = assay: Growth inhibition of human SW620 cells assessed as cell growth at 10 uM after 48 hrs by sulforhodamine B assay; settings: SW-620, 48 h, read-out: Activity
How it was run: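 Single-dose NCI-60 test at 10 µM. Cells were grown in RPMI 1640 with 5% FBS and 2 mM L-glutamine, preincubated 24 h, with T0 plates TCA-fixed. Exposure was 48 h at 37 °C, 5% CO2. Cells were fixed with cold TCA (final 10%, 4 °C, 60 min), stained with SRB and read at 515 nm. Percent growth was taken relative to T0 and untreated control; negative values denote cell kill.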

MOLT-4 = assay: Growth inhibition of human MOLT4 cells assessed as cell growth at 10 uM after 48 hrs by sulforhodamine B assay; settings: MOLT-4, 48 h, read-out: Activity
How it was run: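 Single 10 µM dose applied to suspension cells in RPMI 1640 with 5% FBS and 2 mM L-glutamine for 48 h at 37 °C. Settled cells were fixed with 80% TCA (16% final), stained with SRB, and read at 515 nm. Percent growth was calculated against time-zero and untreated control optical densities.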

MDA-MB-468 [5] = assay: Growth inhibition of human MDA-MB-468 cells after 48 hrs by sulforhodamine B assay; settings: MDA-MB-468, 48 h
How it was run: (§3)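 NCI-60 panel cells grown in RPMI 1640 with 5% FBS and 2 mM L-glutamine, seeded at 5000–40,000 cells/well and preincubated 24 h. Five 10-fold dilutions (0.001–100 µM) from DMSO stocks were added for 48 h at 37 °C. Adherent cells were fixed with cold TCA (10% final) for 60 min at 4 °C, stained with 0.4% SRB, and read at 515 nm. GI50 was set where 100×(T−T0)/(C−T0)=50.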

[6] = Growth inhibition of human Hs 578T cells after 48 hrs by sulforhodamine B assay
How it was run: (§4)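 NCI-60 screen: cells in RPMI 1640 with 5% FBS and 2 mM glutamine, 5000–40,000 cells/well, preincubated 24 h. Five concentrations (10-fold dilutions; 100 to 0.001 µM) applied for 48 h at 37 °C. TCA fixation, SRB stain, absorbance at 515 nm. Time-zero plates included; GI50 where 100×(T−T0)/(C−T0)=50.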

MCF7 = assay: Growth inhibition of human MCF7 cells after 48 hrs by sulforhodamine B assay; settings: MCF7, 48 h; how it was run: as §3
RXF 393 = assay: Growth inhibition of human RXF393 cells after 48 hrs by sulforhodamine B assay; settings: RXF 393, 48 h; how it was run: as §3
SN12C = assay: Growth inhibition of human SN12C cells after 48 hrs by sulforhodamine B assay
How it was run: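 NCI-60 five-dose screen. Cells were grown in RPMI 1640 with 5% FBS and 2 mM L-glutamine, plated at 5000–40,000 cells/well and incubated 24 h before dosing, with T0 plates TCA-fixed. DMSO stocks were diluted to doses of […] and exposed 48 h at 37 °C, 5% CO2. Cells were fixed with cold TCA (final 10%, 60 min, 4 °C), stained with 0.4% SRB in 1% acetic acid for 10 min, solubilized in 10 mM trizma base and read at 515 nm. GI50 is where 100×(T−T0)/(C−T0)=50.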

A498 = assay: Growth inhibition of human A498 cells after 48 hrs by sulforhodamine B assay; settings: A498, 48 h; how it was run: as §4
786-0 = assay: Growth inhibition of human 786-0 cells after 48 hrs by sulforhodamine B assay; settings: 786-0, 48 h; how it was run: as §4
OVCAR-5 [7] = assay: Growth inhibition of human OVCAR5 cells after 48 hrs by sulforhodamine B assay; settings: OVCAR-5, 48 h; how it was run: as §3
IGROV-1 = assay: Growth inhibition of human IGROV1 cells after 48 hrs by sulforhodamine B assay; settings: IGROV-1, 48 h; how it was run: as §4
MDA-MB-435 [8] = assay: Growth inhibition of human MDA-MB-435 cells after 48 hrs by sulforhodamine B assay; settings: MDA-MB-435, 48 h; how it was run: as §3
SF-268 [9] = assay: Growth inhibition of human SF268 cells after 48 hrs by sulforhodamine B assay; settings: SF-268, 48 h; how it was run: as §3
COLO 205 = assay: Growth inhibition of human COLO205 cells after 48 hrs by sulforhodamine B assay; settings: COLO 205, 48 h; how it was run: as §4
HOP-62 = assay: Growth inhibition of human HOP62 cells after 48 hrs by sulforhodamine B assay; settings: HOP-62, 48 h; how it was run: as §4
A549 = assay: Growth inhibition of human A549/ATCC cells after 48 hrs by sulforhodamine B assay; settings: A549, 48 h; how it was run: as §4
[10] = Growth inhibition of human Hs 578T cells assessed as cell growth at 10 uM after 48 hrs by sulforhodamine B assay; settings: read-out: Activity; how it was run: as §2

Row | Structure (SMILES) | growth at 10 µM (MDA-MB-468 [1]) | growth at 10 µM (BT-549) | growth at 10 µM (DU-145) | growth at 10 µM (PC-3) | growth at 10 µM (OVCAR-5 [2]) | growth at 10 µM (MDA-MB-435 [3]) | growth at 10 µM (Malme-3M) | growth at 10 µM (SF-268 [4]) | growth at 10 µM (SW-620) | GI50 (MDA-MB-468 [5]) | GI50 [6] | GI50 (MCF7) | GI50 (RXF 393) | GI50 (SN12C) | GI50 (A498) | GI50 (786-0) | GI50 (OVCAR-5 [7]) | GI50 (IGROV-1) | GI50 (MDA-MB-435 [8]) | GI50 (SF-268 [9]) | also measured
1 | COc1ccc(CCN2COc3cc(C)c4c(c3C2)CC[C@@](C)(CC/C=C(\C)CC/C=C(\C)CCC=C(C)C)O4)cc1OC | -25.4% | 105% | -4.93% | 62.1% | 42.7% | -51.1% | 72.9% | -75.2% | -98.1% | 1.46 µM | 2.3 µM | 1.54 µM | 1.36 µM | 1.63 µM | 1.8 µM | 1.78 µM | 1.86 µM | 2.08 µM | 1.66 µM | 2.13 µM | growth at 10 µM (MOLT-4): 0.05%; GI50 (COLO 205): 1.79 µM; GI50 (HOP-62): 1.76 µM; GI50 (A549): 1.9 µM
2 | CC(C)=CCC/C(C)=C/CC/C(C)=C/CC[C@]1(C)CCc2c3c(c(C)c(C)c2O1)OCN(CCCCCO)C3 | 87.4% | 114% | 99.6% | 71.8% | 94.4% | 35.5% | 106% | 75.9% | -18.6% | 4.14 µM | 7.26 µM | 3.74 µM | 1.94 µM | 5.56 µM | 5.76 µM | 6.47 µM | 5.93 µM | 6.18 µM | 5.8 µM | 7.13 µM | growth at 10 µM [10]: 97.3%; growth at 10 µM (MOLT-4): -24.8%; GI50 (COLO 205): 3.39 µM; GI50 (HOP-62): 5.9 µM; GI50 (A549): 6.19 µM
3 | CC(C)=CCC/C(C)=C/CC/C(C)=C/CC[C@]1(C)CCc2c3c(cc(C)c2O1)OCN(CCCO)C3 | -29% | 92% | -13.6% | 50.8% | 40.4% | -24% | 110% | -78.5% | -92.1% | 1.56 µM | 2.03 µM | 1.66 µM | 1.2 µM | 1.67 µM | 1.46 µM | 1.86 µM | 1.77 µM | 1.81 µM | 1.65 µM | 2.04 µM | growth at 10 µM [10]: -11.8%; growth at 10 µM (MOLT-4): -20.3%; GI50 (COLO 205): 1.98 µM; GI50 (HOP-62): 1.78 µM; GI50 (A549): 1.89 µM
4 | CC(C)=CCC/C(C)=C/CC/C(C)=C/CC[C@]1(C)CCc2c3c(cc(C)c2O1)OCN(C1CCN(Cc2ccccc2)CC1)C3 | 0.33% | 109% | 65.3% | 33.2% | 79% | 3.07% | 122% | 12.9% | 100% | 1.41 µM | 1.51 µM | 1.59 µM | 1.22 µM | 1.46 µM | 1.31 µM | 1.52 µM | 2.17 µM | 1.56 µM | 1.2 µM | 1.67 µM | growth at 10 µM [10]: -6.43%; GI50 (COLO 205): 2 µM; GI50 (HOP-62): 1.82 µM; GI50 (A549): 1.57 µM
5 | CC(C)=CCC/C(C)=C/CC/C(C)=C/CC[C@]1(C)CCc2c3c(cc(C)c2O1)OCN(CCCCCO)C3 | 43% | 110% | 37.2% | 63.7% | 87.3% | 44.7% | 116% | 48.5% | -83.7% | 4.14 µM | 7.26 µM | 3.74 µM | 1.94 µM | 5.56 µM | 5.76 µM | 6.47 µM | 5.93 µM | 6.18 µM | 5.8 µM | 7.13 µM | growth at 10 µM [10]: 36.6%; growth at 10 µM (MOLT-4): -1.68%; GI50 (COLO 205): 3.39 µM; GI50 (HOP-62): 5.9 µM; GI50 (A549): 6.19 µM
